The test system of data set [1] is Plasmodium falciparum. As to the kind of experiment: Antiplasmodial activity against chloroquine-sensitive asexual erythrocytic stage of Plasmodium falciparum NF54 assessed as […] lactate dehydrogenase assay. Type of data set: functional, organism-based. In outline: (§1)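 Asexual erythrocytic P. falciparum kept in continuous culture (modified Trager–Jensen). Growth measured by parasite lactate dehydrogenase assay (modified Makler). Full dose-response: 10 twofold dilutions in complete medium from 10 μg/mL down to 0.02 μg/mL. Tested in triplicate on one occasion. Chloroquine and artesunate as references.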

Data set [2] concerns Plasmodium falciparum. Nature of the data set: Antiplasmodial activity against chloroquine-resistant asexual erythrocytic stage of Plasmodium falciparum Dd2 assessed as […] lactate dehydrogenase assay. Format: functional, organism-based. In short, it runs like this: as §1
Data set [3] relates to Plasmodium falciparum. Nature of the data set: Resistance index, ratio of IC50 for chloroquine-resistant asexual erythrocytic stage of Plasmodium falciparum Dd2 to IC50 for chloroquine-sensitive asexual erythrocytic stage of Plasmodium falciparum NF54. Type of data set: functional. In short, it runs like this:
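Resistance index calculated as IC50 against Dd2 divided by IC50 against NF54, both from the pLDH assay.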

Data set [4] concerns Candida albicans. Nature of the data set: Antifungal activity against Candida albicans IHEM 374 by microdilution method. Format: functional. In outline: (§2)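 Broth microdilution: log2 dilution series made from stocks in 10% DMSO, diluted 1:5 in RPMI 1640 with glutamine and without bicarbonate. Equal volume of working inoculum added: 1 × 10^3 CFU/mL at 37 °C (C. albicans, A. flavus) or 1 × 10^5 CFU/mL at 20 °C (R. bogoriensis). Absorbance read at 530 nm. MIC taken as the concentration giving 50% growth inhibition versus 1% DMSO medium control. Amphotericin B as positive control.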
A general note: In broth dilution the organism is exposed to a series of concentrations in liquid medium.

Data set [5] is described as follows: Antifungal activity against Rhodotorula bogoriensis MUCL 11796 by microdilution method. Format: functional. In outline:
as §2

For data set [6], the system named is Aspergillus flavus. As to the kind of experiment: Antifungal activity against Aspergillus flavus IHEM 5785 by microdilution method. Type of data set: functional. In outline:
as §2

In data set [7] the test system is Candida albicans. Nature of the data set: Antifungal activity against Candida albicans IHEM 374 at 600 ug/dish after 1 day by disk diffusion method. Format: functional, organism-based. The following applies: 600 ug/dis. In short, it runs like this: (§3)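 Disk diffusion: strains subcultured on Sabouraud dextrose agar; inoculum of colonies (yeast) or mycelium plus spores (A. flavus) in sterile saline adjusted to 0.5 McFarland, swabbed onto Mueller-Hinton + GMB agar ([…], 0.5 μg/mL methylene blue). DMSO-dissolved compound applied to 6 mm paper disks and freeze-dried; 600 μg/dish in triplicate. Incubated at 37 °C for 1 day (C. albicans, A. flavus) or 20 °C for 4 days (R. bogoriensis). Nystatin disks as positive control, DMSO disks as negative control.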

Data set [8] is described as follows: Antifungal activity against Rhodotorula bogoriensis MUCL 11796 at 600 ug/dish after 4 days by disk diffusion method. Format: functional. The following applies: 600 ug/dis. In short, it runs like this: as §3
For orientation: In agar diffusion tests the substance spreads into inoculated agar from a disc or well.

Data set [9] has as its system Aspergillus flavus. As to the kind of experiment: Antifungal activity against Aspergillus flavus IHEM 5785 at 600 ug/dish after 1 day by disk diffusion method. Type of data set: functional, organism-based. The settings on record: 600 ug/dis. In short, it runs like this: as §3
The next data set deals with CHO. As to the kind of experiment: Cytotoxicity against CHO cells assessed as cell growth and survival after 48 hrs by MTT assay. Format: cell-based. The following applies: Cricetulus griseus. In outline:
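CHO mammalian cells; growth and survival read by MTT assay. Samples diluted in complete medium using the same scheme as the emetine reference (tenfold serial dilutions, 6 concentrations). Emetine was the reference drug. IC50 obtained by non-linear dose-response curve fitting.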
Background: Tetrazolium dyes change colour on reduction, which living cells bring about.

Data set [10] can be described thus: Selectivity index, ratio of IC50 for CHO cells to IC50 for chloroquine-sensitive asexual erythrocytic stage of Plasmodium falciparum NF54. Type of data set: toxicity, cell-based. The settings on record: hamster; read-out: Ratio IC50. In short, it runs like this: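 Selectivity index calculated as IC50 in CHO cells (MTT) divided by IC50 against NF54 (pLDH).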

The text below walks through data of ChEMBL document CHEMBL3407490, “Synthesis of functionalized 3-, 5-, 6- and 8-aminoquinolines via intermediate (3-pyrrolin-1-yl)- and (2-oxopyrrolidin-1-yl)quinolines and evaluation of their antiplasmodial and antifungal activity” (Eur J Med Chem, 2015).

By IC50 is commonly meant the concentration that gives 50% inhibition. As usually defined, the MIC is the smallest concentration in the dilution series that meets the test's criterion for growth inhibition. A high value points to weaker potency.

Structures are written as SMILES. Converted amounts (≈) assume the structure as drawn. The source made the active and inactive calls.

For the molecule `C1=CCN(c2cccc3ncccc23)C1`, in the data set with Plasmodium falciparum [1], the IC50 was more than 50 µM.

For the molecule `O=C1CCCN1c1cccc2cccnc12`, in the data set with Plasmodium falciparum [1], the IC50 is more than 45 µM.

Take `O=C1CCCN1c1ccc2ncccc2c1`: the IC50 in the data set on Plasmodium falciparum [1] is more than 45 µM.

On to `C1=CCN(c2cccc3cccnc23)C1`, for which, in the data set on Plasmodium falciparum [1], the IC50 was more than 50 µM.

In the case of `C[C@H]1[C@H](OC(=O)CCC(=O)O)O[C@@H]2O[C@@]3(C)CC[C@H]4[C@H](C)CC[C@@H]1[C@@]24OO3` [ARTESUNATE], in the data set with Plasmodium falciparum [2], the IC50 came out at 0.011 µM. The “Ratio IC50” value with Plasmodium falciparum [3] is recorded as 2.2.

Turning to `c1ccc2ncc(N3CCCC3)cc2c1`, in the data set with Plasmodium falciparum [1], the IC50 is more than 50 µM.

Consider `C[C@@H]1[C@H](O)[C@@H](C)/C=C/C=C/C=C/C=C/C=C/C=C/C=C/[C@H](O[C@@H]2O[C@H](C)[C@@H](O)[C@H](N)[C@@H]2O)C[C@@H]2O[C@](O)(C[C@@H](O)C[C@@H](O)[C@H](O)CC[C@@H](O)C[C@@H](O)CC(=O)O[C@H]1C)C[C@H](O)[C@H]2C(=O)O` [AMPHOTERICIN B], for which the MIC against Candida albicans [4] is less than 0.2 µM; in data set [5] it was less than 0.2 µM; in the data set with Aspergillus flavus [6], 30 µM (≈ 27.7 µg/mL).

For the molecule `CC1CCCN1c1cccc2ncccc12` (stereo not drawn), the IC50 with Plasmodium falciparum [1] is more than 45 µM.

For `CC1CCCN1c1ccc2ncccc2c1` (stereo not drawn), in the data set with Plasmodium falciparum [1], the IC50 came out at 41.9 µM.

For `OCCCCNc1cccc2cccnc12`, in the data set on Plasmodium falciparum [1], the IC50 is more than 45 µM. For the same molecule, the outcome (in the data set with Candida albicans [7]; in [8]; in the data set on Aspergillus flavus [9]) was Active. Besides, the MIC against Candida albicans [4] amounted to 1200 µM (≈ 260 µg/mL); in [5], 40 µM (≈ 8.65 µg/mL); in the data set with Aspergillus flavus [6], 100 µM (≈ 21.6 µg/mL).

Regarding `c1cnc2ccc(N3CCCC3)cc2c1`, the IC50 in the data set with Plasmodium falciparum [1] was more than 50 µM.

With `CC[C@H]1CN2CCc3cc(OC)c(OC)cc3[C@@H]2C[C@@H]1C[C@H]1NCCc2cc(OC)c(OC)cc21` [EMETINE], in the data set with CHO, the IC50 is 0.125 µM.

For the molecule `Cc1nc2ccccc2cc1N1CCCC1C` (stereo not drawn), the IC50 was 13.3 µM in the data set on Plasmodium falciparum [1], 38 µM in the data set with Plasmodium falciparum [2] and 294 µM in the data set on CHO. For the same molecule, in [10], the selectivity ratio is 22. For the same molecule, the “Ratio IC50” value with Plasmodium falciparum [3] is given as 2.9.

Regarding `CC(O)CCCNc1ccc2ncccc2c1` (stereo not drawn), the IC50 with Plasmodium falciparum [1] was more than 40 µM. Moreover, the result (in the data set on Candida albicans [7]; in [8]; in the data set on Aspergillus flavus [9]) was Active. For the same molecule, the MIC amounted to 1100 µM (≈ 253 µg/mL) with Candida albicans [4], 1100 µM (≈ 253 µg/mL) in data set [5] and 300 µM (≈ 69.1 µg/mL) against Aspergillus flavus [6].

On to `CC(O)CCCNc1cnc2ccccc2c1` (stereo not drawn), for which, in the data set with Plasmodium falciparum [1], the IC50 was more than 40 µM. Moreover, the outcome (in the data set on Candida albicans [7]; in [8]; with Aspergillus flavus [9]) was Active. The MIC against Candida albicans [4] came to 1100 µM (≈ 253 µg/mL); in data set [5], 300 µM (≈ 69.1 µg/mL); in the data set on Aspergillus flavus [6], 100 µM (≈ 23 µg/mL).

As to `CC(C)(O)CCCNc1cccc2ncccc12`, the IC50 in the data set with Plasmodium falciparum [1] worked out at 28.2 µM. Further, the outcome (with Candida albicans [7]; in [8]; in the data set on Aspergillus flavus [9]) was Active. For the same molecule, the MIC against Candida albicans [4] turned out to be 2000 µM (≈ 489 µg/mL); in data set [5] it was 20 µM (≈ 4.89 µg/mL); against Aspergillus flavus [6] it was 300 µM (≈ 73.3 µg/mL).

Consider `c1cc(N2CCCC2)c2cccnc2c1`, for which the IC50 with Plasmodium falciparum [1] is more than 50 µM.

With `CC(C)(O)CCCNc1ccc2ncccc2c1`, the IC50 with Plasmodium falciparum [1] was more than 40 µM.

`C1=CCN(c2cnc3ccccc3c2)C1`: in the data set with Plasmodium falciparum [1], the IC50 was more than 50 µM.

As for `Cc1nc2ccccc2cc1NCCCC(C)O` (stereo not drawn), in the data set with Plasmodium falciparum [1], the IC50 was more than 40 µM.

On to `CC(C)(O)CCCNc1cccc2cccnc12`, for which the IC50 in the data set on Plasmodium falciparum [1] was more than 40 µM. Besides, the result (in the data set on Candida albicans [7]; in data set [8]; in the data set with Aspergillus flavus [9]) was Active. For the same molecule, the MIC against Candida albicans [4] turned out to be 1000 µM (≈ 244 µg/mL); in data set [5], 30 µM (≈ 7.33 µg/mL); with Aspergillus flavus [6] it was 60 µM (≈ 14.7 µg/mL).

On to `CC1CCCN1c1cnc2ccccc2c1` (stereo not drawn), for which, in the data set with Plasmodium falciparum [1], the IC50 came to 31.1 µM.

Take `OCCCCNc1cnc2ccccc2c1`: the IC50 in the data set on Plasmodium falciparum [1] was more than 45 µM.

For the molecule `CC(O)CCCNc1cccc2ncccc12` (stereo not drawn), in the data set on Plasmodium falciparum [1], the IC50 came to 32.6 µM.

For `OCCCCNc1cccc2ncccc12`, the IC50 in the data set on Plasmodium falciparum [1] was 19.9 µM; in the data set with Plasmodium falciparum [2], 49 µM; with CHO it was more than 100 µM. The selectivity ratio in data set [10] was determined as 23. Besides, the “Ratio IC50” value in the data set with Plasmodium falciparum [3] was found to be 2.5.

`OCCCCNc1ccc2ncccc2c1`: the IC50 in the data set with Plasmodium falciparum [1] was more than 45 µM. The result (in the data set with Candida albicans [7]; in data set [8]; in the data set on Aspergillus flavus [9]) was Active. The MIC came to 1200 µM (≈ 260 µg/mL) against Candida albicans [4], 1200 µM (≈ 260 µg/mL) in data set [5] and 10 µM (≈ 2.16 µg/mL) in the data set with Aspergillus flavus [6].

With `C1=CCN(c2ccc3ncccc3c2)C1`, the IC50 in the data set with Plasmodium falciparum [1] is more than 50 µM.

Regarding `O=C1CCCN1c1cccc2ncccc12`, the IC50 in the data set with Plasmodium falciparum [1] is more than 45 µM.

As for `O=C1CCCN1c1cnc2ccccc2c1`, in the data set on Plasmodium falciparum [1], the IC50 was more than 45 µM.

With `Brc1c(Br)c(Br)n(-c2ccc3ncccc3c2Br)c1Br`, the IC50 with Plasmodium falciparum [1] is more than 15 µM.

With `Cc1nc2ccccc2cc1NCCCC(C)(C)O`, the IC50 with Plasmodium falciparum [1] was more than 35 µM.
